RGS4 act = potentiators or activators of RGS4; HEK293 M3R/inducible RGS4, carbachol calcium flux Fluo4; hits give low values; B-score at 10 µM; 310,000 tested, 0.92% active;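 active = B-score of the integrated calcium signal more than 4 SD below the library mean, with starting fluorescence not abnormally high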;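 also: negative B-score means reduced calcium response which marks RGS4 activation or potentiation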
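test system = M3R-expressing HEK293 line, RGS4 induced by doxycycline | probe or stimulus = carbachol at ECmax as muscarinic agonist stimulus | timing = dye loading 30 min 37 °C, buffer rest 30 min RT | signal = calcium dye Fluo4 fluorescence | evaluation = B score from integrated fluorescence ratio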
RGS4 block = human RGS4 inhibition. HEK293 M3R/RGS4 inducible, Fluo-4 calcium flux; hits give high values; triggered by carbachol at its EC20. AID 463165. P49798. B-score at 10 µM. 310,000 tested, 0.45% active;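 active = B-score, a plate-corrected calcium signal, over three deviations above library mean, with baseline fluorescence within five deviations of library mean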;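 also: RGS4 expression induced by doxycycline in cells with stable M3 receptor; B-score is computed from the integrated fluorescence ratio over baseline after carbachol; higher B-score means a larger calcium signal and so more RGS4 inhibition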
Target sequence (P49798 whole entry, looked up): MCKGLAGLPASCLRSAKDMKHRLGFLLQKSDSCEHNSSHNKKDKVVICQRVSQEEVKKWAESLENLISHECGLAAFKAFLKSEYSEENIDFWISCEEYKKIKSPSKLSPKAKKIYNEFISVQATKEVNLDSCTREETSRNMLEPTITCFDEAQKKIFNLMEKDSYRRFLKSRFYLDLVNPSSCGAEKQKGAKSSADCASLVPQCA
MrgX1 allo act = allosterically activates human MrgX1 receptor signaling | Q96LB2 | MrgX1-HEK293, Fluo-4 calcium flux, FDSS; hits give high values | B-score at 10 µM | 310,000 tested, 0.63% active | AID 588675;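 active = plate-corrected calcium response at least 3 library SD above typical, normal starting fluorescence, not activating the receptor alone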;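 also: compound read alongside a low EC10 to EC30 dose of BAM8-22 agonist; peak minus trough fluorescence over baseline measured at the second addition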
Target sequence (Q96LB2 whole entry, looked up): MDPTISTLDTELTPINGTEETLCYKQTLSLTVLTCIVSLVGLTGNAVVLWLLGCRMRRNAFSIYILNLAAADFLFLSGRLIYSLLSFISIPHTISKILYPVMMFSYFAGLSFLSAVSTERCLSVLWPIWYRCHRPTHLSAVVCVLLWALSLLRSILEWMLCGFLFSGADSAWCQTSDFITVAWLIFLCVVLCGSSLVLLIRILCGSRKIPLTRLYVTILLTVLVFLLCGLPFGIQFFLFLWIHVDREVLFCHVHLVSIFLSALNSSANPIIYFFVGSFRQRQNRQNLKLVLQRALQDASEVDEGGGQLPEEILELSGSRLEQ
MrgX1 antagonist = antagonists of human MrgX1 receptor | Q96LB2 | MRGX1-HEK293 calcium flux, Fluo-4, BAM8-22 antagonism; hits give low values | B-score at 10 µM | 310,000 tested, 1.3% active | AID 588676;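 active = calcium-response B-score plate-corrected more than 3 library SD below zero, starting fluorescence within 5 deviations, no agonist response on first addition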;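 also: peak minus trough fluorescence over baseline after final BAM8-22 challenge near maximal dose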
MrgX1 agonist = activates human MrgX1 receptor signaling | 310,000 tested, 0.44% active | B-score at 10 µM | MrgX1-HEK293 cells, Fluo-4 calcium fluorescence, agonist mode; hits give high values | AID 588627;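 active = calcium response B-score plate-corrected fluorescence ratio at least 3 library SD, with starting fluorescence B-score inside 5 SD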
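times = overnight plating, then 30 min 37 °C plus 30 min room-temperature dye loading | assay system = stable human MrgX1 HEK293 cell line | input = fifteen thousand cells per well | signal = kinetic calcium dye fluorescence, Fluo-4 NW | dosing = compound delivered in addition one of three | read-out = B-scored fluorescence response ratio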
MrgX1 PAM conf = confirmation of human MrgX1 receptor positive allosteric modulators; shares compounds with MrgX1 allo act; MrgX1-HEK293, Fluo-4 calcium fluorescence, FDSS; activation (ratio percentage), % at 10 µM; 1,200 tested, 13% active;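 active = ratio at least 3 SD above the weak peptide control, stable starting fluorescence, no direct agonism earlier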;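 also: compound followed by low BAM8-22 agonist challenge near EC20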
HEK293 Ca flux = MrgX1 antagonist counter-screen hit in parental HEK293 cells | Fluo-4 calcium fluorescence, FDSS | fluorescence ratio F(max-min)/F0 at 10 µM | shares compounds with MrgX1 antagonist | 4,000 tested, 2% active | AID 624111;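 active = duplicate-averaged calcium fluorescence ratio at least three times the standard deviation of buffer wells, a nonspecific response in parental cells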
HEK293 Ca counter = MrgX1 allosteric activator counter-screen hit in parental HEK293 cells. shares compounds with MrgX1 antagonist. parental HEK293 calcium flux, Fluo-4 fluorescence ratio; hits give high values. fluorescence ratio F(max-min)/F0 at 10 µM. 4,000 tested, 0.4% active. AID 624114;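 active = calcium fluorescence ratio, averaged over duplicates, at least 3 SD of the buffer-well ratio, meaning a nonspecific response in receptor-free cells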;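 also: untransfected parental HEK293 lacking MrgX1 used as counterscreen for MrgX1 allosteric activators; fluorescence change taken during the second addition on a kinetic imager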
HEK293 Ca cntr2 = counter-screen for MrgX1 activators: effect in parental HEK293 cells; shares compounds with MrgX1 antagonist; 4,000 tested, 8.7% active; fluorescence ratio F(max-min)/F0 at 10 µM; Fluo-4 calcium fluorescence (FDSS); hits give high values;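 active = calcium fluorescence ratio at least three times the spread of buffer wells, meaning a non-specific response in parental cells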
Active calls of the source: *; i = inactive; nt = no result given. Compounds with a hit are over-represented: about 3.5% of the library has one in this group of screens.

SMILES	RGS4 act	RGS4 block	MrgX1 allo act	MrgX1 antagonist	MrgX1 agonist	MrgX1 PAM conf	HEK293 Ca flux	HEK293 Ca counter	HEK293 Ca cntr2
Nc1nc(Nc2ccccc2Br)nc(C(F)(F)F)n1	i	i	9.1*	i	i	i	i	i	i
O=C(Nc1ccc2nc3n(c(=O)c2c1)CCCCC3)c1cc([N+](=O)[O-])ccc1F	i	i	i	i	i	nt	nt	nt	nt
COc1ccc(NC(=O)c2csc3c2CCCCC3)c(OC)c1	i	i	19*	i	i	i	i	i	i
O=C(NCc1ccc2c(c1)OCO2)c1ccc(S(=O)(=O)N2CCCCC2)cc1	i	i	i	i	i	nt	nt	nt	nt
Cc1csc(SC(C)c2nc3scc(-c4ccccc4)c3c(=O)[nH]2)n1 (configuration not stated)	i	i	i	i	i	nt	nt	nt	nt
O=C(c1ccc(F)cc1)n1c(NCc2ccccc2)n[nH]c1=S	i	i	7.3*	i	i	i	i	i	i
O=C(Nc1nc2n(n1)C(c1ccccc1)CC(c1ccc(Cl)cc1)N2)c1ccco1 (configuration not stated)	i	i	7.3*	i	i	i	i	i	i
CCc1n[nH]c(=S)n1/N=C/c1cc(OC)cc([N+](=O)[O-])c1O	i	i	i	i	i	nt	nt	nt	nt
Cc1ccc(OCC(=O)Nc2ccc(N3CCN(C(=O)c4ccco4)CC3)cc2)cc1C	i	i	10*	i	i	i	i	i	i
CCOCC(=O)Nc1ccc(S(=O)(=O)NCC2CCCO2)cc1 (configuration not stated)	i	i	11*	i	i	i	i	i	i
Cc1cc(C)cc(OCC(O)CN2CCC(CN3C(=O)c4cccc5cccc(c45)C3=O)CC2)c1 (configuration not stated)	i	i	i	i	i	nt	nt	nt	nt
CCC(c1nnc(SCC(=O)NC2CCCCC2)n1Cc1ccccc1)N(C)C (configuration not stated)	i	i	i	i	i	nt	nt	nt	nt
O=C(CNC1CCN(Cc2ccccc2)CC1)Nc1ccc(S(=O)(=O)N2CCCCC2)cc1	i	i	i	i	i	nt	nt	nt	nt
CCOC(=O)NC(=O)C(=CNc1ccc(C)cc1)C(=O)NC(=O)OCC	i	i	i	i	i	nt	nt	nt	nt
O=C(CCc1ccccn1)N1CCCC(N2CCN(c3cccc(C(F)(F)F)c3)CC2)C1 (configuration not stated)	i	i	i	i	i	nt	nt	nt	nt
COc1ccccc1-n1c(=O)c2c3c(sc2n2c(SC)nnc12)CCC3	i	i	15*	i	i	i	i	i	i
Cc1sc(/C=C2\C(=O)ON=C2c2ccccc2)cc1Br	i	i	i	i	i	nt	nt	nt	nt
C=CCc1cccc2cc(C(=O)N3CCN(C(=O)c4ccccc4)CC3)c(=O)oc12	i	i	i	i	i	nt	nt	nt	nt
Cc1c(CC(=O)O)c(=O)oc2c(C)c(OCc3c(F)cccc3Cl)ccc12	i	i	13*	i	i	i	i	i	i
CC(=O)NC1(C(F)(F)F)NC(=O)N(c2ccc(F)cc2)C1=O (configuration not stated)	i	i	i	i	i	nt	nt	nt	nt
Cc1ccc(S(=O)(=O)N2CCOCC2)cc1NC(=O)COC(=O)c1cc(=O)[nH]c2ccccc12	i	i	9.8*	i	i	i	i	i	i
COC(=O)CSc1nnc(C)c(=O)[nH]1	i	i	i	i	i	nt	nt	nt	nt
CCOC(=O)Cc1csc(NC(=O)COc2ccccc2OC)n1	i	i	12*	i	i	i	i	i	i
Cc1ccc(Oc2ncnc3sccc23)cc1	i	i	17*	i	i	2.5%*	i	i	i
CCCN1CCN(CCCNC(=O)C2CCCN(c3nc4ccc(OCC)cc4s3)C2)CC1 (configuration not stated)	i	i	i	i	i	nt	nt	nt	nt
SMILES	RGS4 act	RGS4 block	MrgX1 allo act	MrgX1 antagonist	MrgX1 agonist	MrgX1 PAM conf	HEK293 Ca flux	HEK293 Ca counter	HEK293 Ca cntr2
Cn1ncc(Br)c1C(=O)NC12CC3CC(CC(C3)C1)C2	i	i	8.6*	i	i	i	i	i	i
CC12COC3(C(=O)Nc4ccc5ccccc5c4)CC1CCC32C (configuration not stated)	i	i	17*	i	i	i	i	i	i
Cc1ccccc1NC(=O)C12CC3CCC1(C)C3(C)CO2 (configuration not stated)	i	i	6.9*	i	i	i	i	i	i
O=C(Nc1cccc(Cl)c1)c1ccccc1	nt	nt	i	i	i	nt	nt	nt	nt
CCc1cc2c(N3CCCCC3)ncnc2s1	i	i	11*	i	i	i	i	i	i
CC(=O)NCC(=O)NC1CCCc2c1cnn2-c1ccc(C(C)(C)C)cc1 (configuration not stated)	i	i	9*	i	i	i	i	i	i
COc1cccc(N2CCN(C(=O)CN3C(=O)NC(C)(c4ccc5ccccc5c4)C3=O)CC2)c1 (configuration not stated)	i	i	i	i	i	nt	nt	nt	nt
O=C(Cc1c(F)cccc1Cl)NNC(=O)Nc1ccc2c(c1)OCO2	i	i	i	i	i	nt	nt	nt	nt
O=C(Nc1ccc(Oc2ccc(NC(=O)C3CCCO3)cc2)cc1)C1CCCO1 (configuration not stated)	i	i	i	i	i	nt	nt	nt	nt
COc1ccc(-c2cc(C(F)(F)F)n3ncc(C(=O)N(C)Cc4ccccc4)c3n2)cc1	i	i	6.9*	i	i	i	i	i	i
Cc1ccc(OCCCNCCO)c(Br)c1	i	i	7.5*	i	i	i	i	i	i
Cc1ccc(-n2ncc3c2CCCC3NC(=O)CCCN2CCCCC2=O)cc1C (configuration not stated)	i	i	i	i	i	nt	nt	nt	nt
O=C1CC(N2CCN(Cc3ccc(Cl)cc3)CC2)C(=O)N1CCc1ccccc1 (configuration not stated)	i	i	i	i	i	nt	nt	nt	nt
CC1CCC2(CC1)OCC1(CCC3(COC4(CCC(C)CC4)OC3)C1=O)CO2 (configuration not stated)	i	i	i	i	i	nt	nt	nt	nt
COc1cccc(Nc2ncccc2C(=O)Nc2ccccc2)c1	i	i	7.6*	i	i	i	i	i	i
O=C1CC(c2ccc3c(c2)OCO3)Sc2nc3ccccc3n21 (configuration not stated)	i	i	7.5*	i	i	i	i	i	i
CCN(C(=O)COC(=O)CSc1ccc(C)c(C)c1)C1CCS(=O)(=O)C1 (configuration not stated)	i	i	i	i	i	nt	nt	nt	nt
O=C(O)CN1C(=O)/C(=C\c2cccc(OCc3ccccc3)c2)SC1=S	i	i	i	i	i	nt	nt	nt	nt
Cc1cccc(NS(=O)(=O)c2c(C)nc3scc(C)n3c2=O)c1	i	i	21*	i	i	i	i	i	i
